Source: ChEMBL document CHEMBL3739331, “Synthesis and Bioactivities of Kanamycin B-Derived Cationic Amphiphiles” (J Med Chem, 2015)
Converted amounts (≈) assume the structure as drawn. The source made the active and inactive calls. The calls are words filed in the database; no cut-off is given here.

Experiments:
Enterococcus = experiment: Antibacterial activity against vancomycin-resistant Enterococcus by microdilution method; assay type: functional
How it was run: (§1)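 Broth microdilution MIC, in μg/mL, against a panel of Gram-positive and Gram-negative strains. Run at least in duplicate.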

Salmonella enterica = experiment: Antibacterial activity against Salmonella enterica ATCC 14028 by microdilution method; assay type: functional
How it was run: (§2)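 Broth microdilution MIC against the named bacterial strain, reported in μg/mL; each determination run at least in duplicate.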

Candida albicans [1] = experiment: Antifungal activity against azole-resistant Candida albicans ATCC 90819 after 48 hrs by microbroth dilution method; assay type: functional; details: ATCC 90819, 48 h
How it was run: (§3)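 Yeast MIC by broth microdilution, run in duplicate. The aminoglycoside compounds are read as MIC-0 (complete inhibition). Azoles are read as MIC-2 (50% inhibition).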

Enterobacter cloacae = experiment: Antibacterial activity against Enterobacter cloacae ATCC 13047 by microdilution method; assay type: functional; how it was run: as §2
[2] = system: Mycobacterium tuberculosis; experiment: Activity of Mycobacterium tuberculosis Eis assessed as compound acetylation activity by Ellman's method
Escherichia coli = experiment: Antibacterial activity against Escherichia coli MC1061 by microdilution method; assay type: functional; how it was run: as §1
[3] = system: Staphylococcus epidermidis; experiment: Antibacterial activity against Staphylococcus epidermidis ATCC 12228 by microdilution method; assay type: functional; how it was run: as §2
Staphylococcus aureus [4] = experiment: Antibacterial activity against methicillin-resistant Staphylococcus aureus by microdilution method; assay type: functional; how it was run: as §1
Staphylococcus aureus [5] = experiment: Antibacterial activity against Staphylococcus aureus ATCC 29213 by microdilution method; assay type: functional; how it was run: as §2
Staphylococcus aureus [6] = experiment: Antibacterial activity against Staphylococcus aureus NRS385 (USA 300) by microdilution method; assay type: functional; how it was run: as §1
Serratia marcescens = experiment: Activity of Serratia marcescens AAC(6')-2d assessed as compound acetylation activity by Ellman's method
Pseudomonas aeruginosa = experiment: Antibacterial activity against Pseudomonas aeruginosa ATCC 27853 by microdilution method; assay type: functional; how it was run: as §2
Aspergillus nidulans = experiment: Antifungal activity against Aspergillus nidulans ATCC 38163 after 48 hrs by microbroth dilution method; assay type: functional; details: ATCC 38163, 48 h
How it was run: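 Filamentous fungus MIC by broth microdilution, run in duplicate. All compounds are read as MIC-0 (complete inhibition).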

Acinetobacter baumannii = experiment: Antibacterial activity against Acinetobacter baumannii ATCC 19606 by microdilution method; assay type: functional; how it was run: as §2
Candida albicans [7] = experiment: Antifungal activity against azole-susceptible Candida albicans ATCC MYA-2310 after 48 hrs by microbroth dilution method; assay type: functional; details: ATCC MYA-2310, 48 h; how it was run: as §3
Candida albicans [8] = experiment: Antifungal activity against azole-resistant Candida albicans ATCC 64124 after 48 hrs by microbroth dilution method; assay type: functional; details: ATCC 64124, 48 h; how it was run: as §3
Bacillus subtilis = experiment: Antibacterial activity against Bacillus subtilis 168 by microdilution method; assay type: functional; details: subsp. subtilis str. 168; how it was run: as §2
Candida albicans [9] = experiment: Antifungal activity against azole-susceptible Candida albicans ATCC MYA-2876 after 48 hrs by microbroth dilution method; assay type: functional; details: ATCC MYA-2876, 48 h; how it was run: as §3
[10] = Activity of AAC(6')-1e/APH(2'')-1a (unknown origin) assessed as compound acetylation activity by Ellman's method
Staphylococcus aureus [11] = experiment: Antibacterial activity against Staphylococcus aureus NRS382 (USA 100) by microdilution method; assay type: functional; how it was run: as §2
[12] = Activity of AAC(3)-4 (unknown origin) assessed as compound acetylation activity by Ellman's method
Staphylococcus aureus [13] = experiment: Antibacterial activity against Staphylococcus aureus NRS22 (USA 600) by microdilution method; assay type: functional; how it was run: as §2
[14] = Hemolytic activity against mouse RBC at 62.5 ug/ml after 60 mins; assay type: ADME, cell-based, Erythrocyte; details: red blood cells, read-out: Activity
Candida albicans [15] = experiment: Antifungal activity against azole-resistant Candida albicans ATCC 10231 after 48 hrs by microbroth dilution method; assay type: functional; details: ATCC 10231, 48 h; how it was run: as §3
Staphylococcus aureus [16] = experiment: Antibacterial activity against Staphylococcus aureus NRS383 (USA 200) by microdilution method; assay type: functional; how it was run: as §2
[17] = system: Bacillus subtilis subsp. subtilis str. 168; experiment: Activity of Bacillus subtilis 168 APH(2'')-1a assessed as compound phosphorylation activity by Ellman's method
[18] = system: Mycolicibacterium smegmatis; experiment: Antibacterial activity against Mycobacterium smegmatis MC2 155 by microdilution method; assay type: functional; details: str. MC2 155; how it was run: as §1
[19] = system: Mycobacterium tuberculosis; experiment: Activity of Mycobacterium tuberculosis AAC(2')-1c assessed as compound acetylation activity by Ellman's method
Candida albicans [20] = experiment: Antifungal activity against azole-resistant Candida albicans MYA-1237 after 48 hrs by microbroth dilution method; assay type: functional; details: MYA-1237, 48 h; how it was run: as §3
[21] = Hemolytic activity against mouse RBC at 7.8 ug/ml after 60 mins; assay type: ADME, cell-based, Erythrocyte; details: red blood cells, read-out: Activity
Klebsiella pneumoniae = experiment: Antibacterial activity against Klebsiella pneumoniae ATCC 27736 by microdilution method; assay type: functional; how it was run: as §2
[22] = Hemolytic activity against mouse RBC at 100 to 500 ug/ml after 60 mins; assay type: ADME, cell-based; details: erythrocyte, 1 h
Candida albicans [23] = experiment: Antifungal activity against azole-resistant Candida albicans MYA-1003 after 48 hrs by microbroth dilution method; assay type: functional; details: MYA-1003, 48 h; how it was run: as §3
Candida albicans [24] = experiment: Antifungal activity against azole-resistant Candida albicans ATCC 64124 at sub-MIC measured over 24 hrs by time-kill assay; assay type: functional, organism-based
How it was run: (§4)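 Time-kill assay on C. albicans ATCC 64124 cultures exposed to test compound at 1/2 MIC, MIC and higher concentrations. Amphotericin B at 1 μg/mL and a no-drug culture serve as controls. CFU are counted at intervals over 24 h.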

Candida albicans [25] = experiment: Antifungal activity against azole-resistant Candida albicans ATCC 90819 after 48 hrs in presence of posaconazole by checkerboard microdilution assay; assay type: functional; details: ATCC 90819, 48 h
How it was run: (§5)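 Checkerboard combinations of the aminoglycoside amphiphile with posaconazole against yeast strains, run in duplicate. Each agent's MIC is taken alone and in combination. The fractional inhibitory concentration index (FICI) is calculated to classify the interaction.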

Candida albicans [26] = experiment: Antifungal activity against azole-resistant Candida albicans ATCC 64124 assessed as cell membrane permeabilization at 1 times MIC after 1 hr by propidium iodide-staining based fluorescence microscopic analysis (reference value: <2%); assay type: functional
Candida albicans [27] = experiment: Antifungal activity against azole-resistant Candida albicans ATCC 64124 assessed as cell death after 24 hrs by time-kill assay; assay type: functional, organism-based; how it was run: as §4
Candida albicans [28] = experiment: Antifungal activity against azole-resistant Candida albicans ATCC 64124 assessed as cell membrane permeabilization at twice the MIC after 1 hr by propidium iodide-staining based fluorescence microscopic analysis (reference value: <2%); assay type: functional
A549 = experiment: Cytotoxicity against human A549 cells after 24 hrs by resazurin assay; assay type: cell-based; details: Homo sapiens, A549, 24 h
[29] = Hemolytic activity against mouse RBC at 125 ug/ml after 60 mins; assay type: ADME, cell-based, Erythrocyte; details: red blood cells, read-out: Activity
Candida albicans [30] = experiment: Antifungal activity against azole-susceptible Candida albicans ATCC MYA-2310 after 48 hrs in presence of posaconazole by checkerboard microdilution assay; assay type: functional; details: ATCC MYA-2310, 48 h; how it was run: as §5
Candida albicans [31] = experiment: Antifungal activity against azole-susceptible Candida albicans ATCC MYA-2876 after 48 hrs in presence of posaconazole by checkerboard microdilution assay; assay type: functional; details: ATCC MYA-2876, 48 h; how it was run: as §5
Candida albicans [32] = experiment: Antifungal activity against azole-resistant Candida albicans MYA-1003 after 48 hrs in presence of posaconazole by checkerboard microdilution assay; assay type: functional; details: MYA-1003, 48 h; how it was run: as §5
Candida albicans [33] = experiment: Antifungal activity against azole-resistant Candida albicans ATCC 64124 at MIC measured after 6 hrs by time-kill assay; assay type: functional; how it was run: as §4
Candida albicans [34] = experiment: Antifungal activity against azole-resistant Candida albicans ATCC 10231 after 48 hrs in presence of posaconazole by checkerboard microdilution assay; assay type: functional; details: ATCC 10231, 48 h; how it was run: as §5
Candida albicans [35] = experiment: Antifungal activity against azole-resistant Candida albicans MYA-1237 after 48 hrs in presence of posaconazole by checkerboard microdilution assay; assay type: functional; details: MYA-1237, 48 h; how it was run: as §5
Candida albicans [36] = experiment: Antifungal activity against azole-resistant Candida albicans ATCC 64124 after 48 hrs in presence of posaconazole by checkerboard microdilution assay; assay type: functional; details: ATCC 64124, 48 h; how it was run: as §5
[37] = Cytotoxicity against human BEAS2B cells after 24 hrs by resazurin assay; assay type: cell-based, BEAS-2B; details: Homo sapiens, BEAS-2B

CCCCCCCCCCCCCCCCSC[C@@H]1O[C@@H](O[C@@H]2[C@@H](O)[C@H](O[C@@H]3O[C@@H](CN)[C@H](O)[C@@H](O)[C@@H]3N)[C@@H](N)C[C@H]2N)[C@@H](O)[C@H](N)[C@H]1O (stereo in doubt)
MIC (Enterococcus): 128 µg/mL (≈ 177 µM)
MIC (Salmonella enterica): > 128 µg/mL
MIC (Candida albicans [1]): 3.9 µg/mL (≈ 5.39 µM)
MIC (Enterobacter cloacae): > 128 µg/mL
Activity [2]: inactive
MIC (Escherichia coli): > 128 µg/mL
MIC [3]: > 128 µg/mL
MIC (Staphylococcus aureus [4]): > 128 µg/mL
MIC (Staphylococcus aureus [5]): > 128 µg/mL
MIC (Staphylococcus aureus [6]): > 128 µg/mL
Activity (Serratia marcescens): inactive
MIC (Pseudomonas aeruginosa): > 128 µg/mL
MIC (Aspergillus nidulans): 1.95 µg/mL (≈ 2.69 µM)
MIC (Acinetobacter baumannii): > 128 µg/mL
MIC (Candida albicans [7]): 3.9 µg/mL (≈ 5.39 µM)
MIC (Candida albicans [8]): 3.9 µg/mL (≈ 5.39 µM)
MIC (Bacillus subtilis): > 128 µg/mL
MIC (Candida albicans [9]): 3.9 µg/mL (≈ 5.39 µM)
Activity [10]: inactive
MIC (Staphylococcus aureus [11]): 128 µg/mL (≈ 177 µM)
Activity [12]: inactive
MIC (Staphylococcus aureus [13]): 128 µg/mL (≈ 177 µM)
hemolysis at 1 h, 62.5 ug/ml [14]: 81%
MIC (Candida albicans [15]): 3.9 µg/mL (≈ 5.39 µM)
MIC (Staphylococcus aureus [16]): > 128 µg/mL
Activity [17]: inactive
MIC [18]: 8 µg/mL (≈ 11 µM)
Activity [19]: inactive
MIC (Candida albicans [20]): 3.9 µg/mL (≈ 5.39 µM)
hemolysis at 1 h, 7.8 ug/ml [21]: 16%
MIC (Klebsiella pneumoniae): > 128 µg/mL
Activity [22]: Toxic
MIC (Candida albicans [23]): 3.9 µg/mL (≈ 5.39 µM)

CCCCCCCCCCCCSC[C@@H]1O[C@@H](O[C@@H]2[C@@H](O)[C@H](O[C@@H]3O[C@@H](CN)[C@H](O)[C@@H](O)[C@@H]3N)[C@@H](N)C[C@H]2N)[C@@H](O)[C@H](N)[C@H]1O (stereo in doubt)
MIC (Enterococcus): 16 µg/mL (≈ 24 µM)
MIC (Salmonella enterica): > 128 µg/mL
MIC (Candida albicans [1]): 31.2 µg/mL (≈ 46.7 µM)
MIC (Enterobacter cloacae): > 128 µg/mL
Activity (Candida albicans [24]): Active
MIC (Candida albicans [25]): 4 µg/mL
Activity (Candida albicans [26]): 90%
Activity (Candida albicans [27]): Active
Activity (Candida albicans [28]): 44%
Activity [2]: inactive
MIC (Escherichia coli): > 128 µg/mL
MIC [3]: > 128 µg/mL
IC50 (A549): > 62.5 µg/mL
MIC (Staphylococcus aureus [4]): 32 µg/mL (≈ 47.9 µM)
hemolysis at 1 h, 125 ug/ml [29]: 40%
MIC (Staphylococcus aureus [6]): 16 µg/mL (≈ 24 µM)
Activity (Serratia marcescens): inactive
MIC (Pseudomonas aeruginosa): 32 µg/mL (≈ 47.9 µM)
MIC (Aspergillus nidulans): ≤ 1.95 µg/mL
MIC (Acinetobacter baumannii): > 128 µg/mL
MIC (Candida albicans [7]): 7.8 µg/mL (≈ 11.7 µM)
MIC (Candida albicans [8]): 31.2 µg/mL (≈ 46.7 µM)
MIC (Candida albicans [30]): 1 µg/mL
MIC (Bacillus subtilis): > 128 µg/mL
MIC (Candida albicans [9]): 31.2 µg/mL (≈ 46.7 µM)
MIC (Candida albicans [31]): 2 µg/mL
MIC (Candida albicans [32]): 2 µg/mL
Activity [10]: inactive
Activity [12]: inactive
MIC (Staphylococcus aureus [13]): 16 µg/mL (≈ 24 µM)
MIC (Candida albicans [15]): 31.2 µg/mL (≈ 46.7 µM)
LCK (Candida albicans [33]): >=2
MIC (Candida albicans [34]): 8 µg/mL
MIC (Candida albicans [35]): 2 µg/mL
MIC (Candida albicans [36]): 2 µg/mL
Activity [17]: inactive
Activity [19]: inactive
MIC (Candida albicans [20]): 31.2 µg/mL (≈ 46.7 µM)
MIC (Klebsiella pneumoniae): > 128 µg/mL
MIC (Candida albicans [23]): 31.2 µg/mL (≈ 46.7 µM)
IC50 [37]: > 125 µg/mL
